The source made the active and inactive calls. The rule behind the calls is not given here.
Tests used:
[1] = target: T1, Protein lin-28 homolog A (Homo sapiens, UniProt Q9H9Z2); experiment: Inhibition of Cy5-preE-let-7g binding to recombinant human N-terminal His6-tagged Lin28a expressed in Escherichia coli Rosetta2 (DE3) pLysS measured after 30 to 60 mins by electrophoretic mobility shift assay
T1 sequence (Q9H9Z2 whole entry): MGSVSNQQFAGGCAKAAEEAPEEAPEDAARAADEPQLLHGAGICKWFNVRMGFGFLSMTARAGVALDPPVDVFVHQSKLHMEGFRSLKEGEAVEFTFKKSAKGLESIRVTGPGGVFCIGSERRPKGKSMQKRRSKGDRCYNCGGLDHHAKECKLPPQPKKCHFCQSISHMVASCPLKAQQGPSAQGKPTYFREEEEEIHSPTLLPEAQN

[2] = target: T2, Protein lin-28 homolog A (Homo sapiens) (UniProt Q9H9Z2); experiment: Inhibition of Cy5-preE-let-7a-1 binding to recombinant human N-terminal His6-tagged Lin28a expressed in Escherichia coli Rosetta2 (DE3) pLysS measured after 30 to 60 mins by electrophoretic mobility shift assay
T2 sequence (whole entry): T1 sequence (Q9H9Z2 whole entry)

[3] = target: T2, Protein lin-28 homolog A (Homo sapiens); experiment: Inhibition of PreE-let-7a-1-BHQ2 binding to recombinant human N-terminal His6-tagged/Cy3-labelled Lin28a expressed in Escherichia coli Rosetta2 (DE3) pLysS measured after 30 to 60 mins by FRET assay
[4] = target: T2, Protein lin-28 homolog A (Homo sapiens); experiment: Inhibition of pre-let-7g binding to recombinant human N-terminal His6-tagged Lin28a expressed in Escherichia coli Rosetta2 (DE3) pLysS assessed as increase in dicer-mediated pre-let-7g microRNA maturation at 5 to 10 uM measured after 40 mins by SYBR green2 dye based fluorescence assay
[5] = target: Endoribonuclease Dicer (Homo sapiens) (UniProt Q9UPY3); experiment: Inhibition of recombinant FLAG-tagged human dicer expressed in HEK293 cells assessed as reduction in pre-let-7g microRNA maturation at 5 to 10 uM after 40 mins by SYBR green2 dye based fluorescence assay; format: cell-based
[6] = target: T3, Protein lin-28 homolog B (Homo sapiens) (UniProt Q6ZN17); experiment: Inhibition of biotinylated-preE-let-7g binding to Lin28b in human JAR cells by pull down assay; format: cell-based
T3 sequence (whole entry): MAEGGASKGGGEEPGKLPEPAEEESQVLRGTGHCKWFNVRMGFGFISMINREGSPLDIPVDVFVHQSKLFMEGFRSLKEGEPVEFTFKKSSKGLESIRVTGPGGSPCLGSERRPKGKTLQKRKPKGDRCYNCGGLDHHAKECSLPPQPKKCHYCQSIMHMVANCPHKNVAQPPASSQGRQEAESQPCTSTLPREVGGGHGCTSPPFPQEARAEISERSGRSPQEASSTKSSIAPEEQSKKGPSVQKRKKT
Outline: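 5′-Biotinylated preE-let-7g is immobilized on streptavidin beads and incubated with proteome from JAR human choriocarcinoma cells, which express Lin28a and Lin28b. Test compound is present during binding, and target engagement is judged by the proteins pulled down.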

[7] = target: T1, Protein lin-28 homolog A; experiment: Binding affinity to recombinant human N-terminal His6-tagged Lin28a expressed in Escherichia coli Rosetta2 (DE3) pLysS by surface plasmon resonance analysis
Outline: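 Surface plasmon resonance detecting direct binding of analyte to immobilized Lin28a, run at concentrations from 0.31 to 10 μM; binding read as a dose–response curve and Rmax calculated.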

[8] = target: T4, Protein lin-28 homolog A/B (Homo sapiens) (UniProt Q6ZN17+Q9H9Z2); experiment: Inhibition of Lin28a/Lin28b in human JAR cells assessed as increase in mature let-7f level after 20 hrs by TRIzol dye based qRT-PCR analysis; format: cell-based
Outline: (§1)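 JAR cells (express Lin28a and Lin28b) exposed to compound for 20 h; miRNA levels quantified with U6 snRNA as endogenous control; three or more biological replicates, standard deviation, paired two-tailed t test.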

[9] = target: T4, Protein lin-28 homolog A/B (Homo sapiens); experiment: Inhibition of Lin28a/Lin28b in human JAR cells assessed as increase in mature let-7i level after 20 hrs by TRIzol dye based qRT-PCR analysis; format: cell-based; outline: as §1
[10] = test system: JAR; experiment: Effect on miR-20b level in human JAR cells at 5 to 10 uM after 20 hrs by TRIzol dye based qRT-PCR analysis; format: functional, cell-based; outline: as §1
[11] = test system: JAR; experiment: Increase in mature let-7i level in Lin28a/b knockdown human JAR cells at 10 uM after 20 hrs by qRT-PCR analysis; format: functional, cell-based
Outline: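 Lin28 knocked-down JAR cells treated for 20 h; let-7 levels measured against U6 snRNA endogenous control; 2 biological replicates.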

[12] = target: T2, Protein lin-28 homolog A (Homo sapiens); experiment: Inhibition of Lin28a in human PA1 cells assessed as increase in mature let-7g level at 10 uM after 20 hrs by TRIzol dye based qRT-PCR analysis; format: cell-based
Outline: (§2)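 PA-1 ovarian teratocarcinoma cells (express Lin28a) treated for 20 h; let-7 quantified relative to U6 snRNA; 4 biological replicates, standard deviation, paired two-tailed t test.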

[13] = target: T2, Protein lin-28 homolog A (Homo sapiens); experiment: Inhibition of Lin28a in human PA1 cells assessed as increase in mature let-7i level at 10 uM after 20 hrs by TRIzol dye based qRT-PCR analysis; format: cell-based; outline: as §2
[14] = test system: PA-1; experiment: Increase in mature let-7d level in Lin28a CRISPR-Cas9 knockout human PA1 cells at 10 uM after 20 hrs by qRT-PCR analysis; format: functional, cell-based
Outline: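 PA-1 cells with Lin28a fully knocked out by CRISPR/Cas9 editing (clonal lines) treated for 20 h; let-7 levels normalized to U6 snRNA; 2 technical replicates.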

[15] = target: T2, Protein lin-28 homolog A (Homo sapiens); experiment: Inhibition of Lin28a in human PA1 cells assessed as reduction in Ras expression at 10 uM after 24 hrs by Western blot analysis; format: cell-based
Outline: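 Endogenous let-7 target proteins (HMGA2, IMP1, Ras, Lin28a) detected by Western blot in JAR or PA-1 cells after 24 h compound treatment.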

[16] = target: T4, Protein lin-28 homolog A/B (Homo sapiens); experiment: Inhibition of Lin28a/Lin28b in human MCF7 cells assessed as reduction in HMGA2 expression at 10 uM after 24 hrs by Western blot analysis; format: cell-based
[17] = target: T4, Protein lin-28 homolog A/B (Homo sapiens); experiment: Inhibition of Lin28a/Lin28b in human paclitaxel-resistant JAR cells assessed as potentiation of paclitaxel induced cytotoxicity at 10 uM pretreated for 30 hrs followed by paclitaxel addition and measured after 72 hrs by WTS assay
Outline: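 Paclitaxel-resistant JAR persister cells, enriched by cytotoxic paclitaxel exposure and regrowth without drug. Cells pretreated 30 h with compound, then given paclitaxel for 72 h without compound; WST viability used to derive the paclitaxel IC50.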

[18] = test system: JAR; experiment: Inhibition of sphere formation in human JAR cells at 10 uM after 24 hrs by bright-field microscopic analysis; format: functional, cell-based
Outline: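 JAR cells are pretreated with compound for 24 h, then dissociated to single cells. Equal numbers of viable cells are grown for 12 days in sphere-forming media. The degree of sphere formation is assessed under a microscope.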

[19] = test system: PA-1; experiment: Cytotoxicity against human PA1 cells after 24 hrs by WST assay; format: functional, cell-based
[20] = test system: C2C12; experiment: Cytotoxicity against mouse C2C12 cells at 10 uM after 24 hrs by WST assay; format: cell-based; conditions: c2c12, 24 h
[21] = target: T4, Protein lin-28 homolog A/B (Homo sapiens); experiment: Inhibition of Lin28a/Lin28b in human JAR cells assessed as reduction in HMGA2 expression after 20 hrs by dual-luciferase reporter gene assay

Sequence of Endoribonuclease Dicer (Homo sapiens) (Q9UPY3 whole entry): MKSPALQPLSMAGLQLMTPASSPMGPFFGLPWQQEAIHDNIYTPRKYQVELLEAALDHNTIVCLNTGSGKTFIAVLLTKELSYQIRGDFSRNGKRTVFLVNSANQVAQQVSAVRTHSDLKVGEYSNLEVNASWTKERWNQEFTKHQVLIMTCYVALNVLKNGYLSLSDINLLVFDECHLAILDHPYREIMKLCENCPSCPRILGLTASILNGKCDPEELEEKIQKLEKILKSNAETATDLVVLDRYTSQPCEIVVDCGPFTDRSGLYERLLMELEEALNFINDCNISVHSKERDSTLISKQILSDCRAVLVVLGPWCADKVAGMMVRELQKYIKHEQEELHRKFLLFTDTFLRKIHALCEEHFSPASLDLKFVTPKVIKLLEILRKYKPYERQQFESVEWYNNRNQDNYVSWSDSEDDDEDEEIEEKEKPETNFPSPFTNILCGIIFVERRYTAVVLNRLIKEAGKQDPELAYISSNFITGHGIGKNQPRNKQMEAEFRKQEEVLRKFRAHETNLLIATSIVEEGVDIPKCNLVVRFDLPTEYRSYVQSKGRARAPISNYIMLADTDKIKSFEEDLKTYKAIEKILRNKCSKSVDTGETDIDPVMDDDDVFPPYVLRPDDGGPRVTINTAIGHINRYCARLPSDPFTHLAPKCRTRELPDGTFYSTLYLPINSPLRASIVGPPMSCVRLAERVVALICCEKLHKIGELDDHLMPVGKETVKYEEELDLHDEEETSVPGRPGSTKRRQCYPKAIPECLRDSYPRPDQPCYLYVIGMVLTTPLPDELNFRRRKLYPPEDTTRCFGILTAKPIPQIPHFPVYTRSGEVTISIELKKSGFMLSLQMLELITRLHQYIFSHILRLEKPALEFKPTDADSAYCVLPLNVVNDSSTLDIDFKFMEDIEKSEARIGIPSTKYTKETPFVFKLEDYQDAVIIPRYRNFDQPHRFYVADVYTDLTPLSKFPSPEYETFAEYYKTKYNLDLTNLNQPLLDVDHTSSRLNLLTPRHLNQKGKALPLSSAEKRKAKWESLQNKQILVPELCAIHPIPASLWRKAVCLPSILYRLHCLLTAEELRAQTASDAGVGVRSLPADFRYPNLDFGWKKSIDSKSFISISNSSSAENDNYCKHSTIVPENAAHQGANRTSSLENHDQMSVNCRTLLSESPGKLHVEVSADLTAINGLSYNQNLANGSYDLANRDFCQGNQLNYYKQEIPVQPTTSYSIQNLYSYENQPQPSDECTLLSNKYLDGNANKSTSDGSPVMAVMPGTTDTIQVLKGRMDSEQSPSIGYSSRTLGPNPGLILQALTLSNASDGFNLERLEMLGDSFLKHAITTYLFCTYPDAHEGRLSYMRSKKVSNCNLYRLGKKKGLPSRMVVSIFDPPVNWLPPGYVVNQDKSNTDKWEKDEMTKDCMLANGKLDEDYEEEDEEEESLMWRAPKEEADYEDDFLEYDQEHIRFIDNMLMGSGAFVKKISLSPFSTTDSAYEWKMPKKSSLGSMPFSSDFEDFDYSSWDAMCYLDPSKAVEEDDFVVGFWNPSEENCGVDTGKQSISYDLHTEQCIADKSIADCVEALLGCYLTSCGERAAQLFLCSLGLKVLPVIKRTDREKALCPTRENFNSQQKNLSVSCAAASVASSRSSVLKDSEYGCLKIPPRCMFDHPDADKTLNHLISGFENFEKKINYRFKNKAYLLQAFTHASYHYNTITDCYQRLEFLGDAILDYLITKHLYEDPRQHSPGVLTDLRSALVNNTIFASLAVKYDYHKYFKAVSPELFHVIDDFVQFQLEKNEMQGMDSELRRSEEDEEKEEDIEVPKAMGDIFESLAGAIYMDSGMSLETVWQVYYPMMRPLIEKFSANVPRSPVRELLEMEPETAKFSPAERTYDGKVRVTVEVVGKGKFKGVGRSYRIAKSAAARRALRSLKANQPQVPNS

- IC50 [1]: 4.8 µM
- inhibition [2]: Active
- inhibition [3]: Dose-dependent effect
- inhibition [4]: Active
- inhibition [5]: inactive
- inhibition [6]: Dose-dependent effect
- Kd [7]: 5.9 µM
- inhibition [8]: Dose-dependent effect
- inhibition [9]: Dose-dependent effect
- inhibition [12]: Active
- inhibition [13]: Active
- inhibition [15]: Active
- inhibition [16]: inactive
- inhibition [21]: Dose-dependent effect
Structure (SMILES): NC(=O)c1c(Nc2ccc(Cl)cc2Cl)[nH]c2c(Cl)ccc(Cl)c2c1=O
- Activity [10]: inactive
- Activity [11]: inactive
- Activity [14]: inactive
- inhibition [17]: Active
- inhibition [18]: Active
- Activity [19]: Active
- Activity [20]: Toxic

Reference: ChEMBL document CHEMBL4325922, “Restoring Let-7 microRNA Biogenesis Using a Small-Molecule Inhibitor of the Protein-RNA Interaction” (ACS Med Chem Lett, 2018)
